Results taken from ChEMBL document CHEMBL1135255, “Design, synthesis and bioactivity evaluation of tribactam beta lactamase inhibitors” (Bioorg Med Chem Lett, 2002).

Tests used:
[1] = target: T1, Beta-lactamase 1 (Bacillus cereus) (UniProt P00809); assay: Inhibitory activity at beta-lactamase I from Bacillus cereus expressed as percent inhibition of beta-lactam hydrolysis at a concentration of 100.0 umol/L; The inhibitory activity at lower concentrations was not determined
T1 sequence (whole entry): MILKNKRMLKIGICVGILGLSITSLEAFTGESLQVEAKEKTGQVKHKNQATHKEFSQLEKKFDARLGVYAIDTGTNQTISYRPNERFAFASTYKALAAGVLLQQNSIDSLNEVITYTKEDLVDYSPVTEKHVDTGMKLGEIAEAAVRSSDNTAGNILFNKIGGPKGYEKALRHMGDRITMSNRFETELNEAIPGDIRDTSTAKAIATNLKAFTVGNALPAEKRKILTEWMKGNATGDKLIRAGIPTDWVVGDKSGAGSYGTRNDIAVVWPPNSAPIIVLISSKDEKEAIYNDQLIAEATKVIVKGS
In short: (§1)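 B. cereus beta-lactamase I was preincubated with inhibitor (range 1–100) for 20 min at 25 °C in microtitre plates. Chromogenic substrate nitrocefin was then added, followed by a further 60 min incubation. Hydrolysis was monitored spectrophotometrically at 490 nm, and the reduction in nitrocefin hydrolysis was expressed as % enzyme inhibition.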

[2] = target: T1, Beta-lactamase 1 (Bacillus cereus); assay: Inhibitory activity at beta-lactamase I from Bacillus cereus expressed as percent inhibition of beta-lactam hydrolysis at a concentration of 100.0 umol/L; in short: as §1
[3] = target: Beta-lactamase class C (Enterobacter cloacae, UniProt Q59401); assay: The compound was tested for its inhibitory activity towards Class C beta-lactamase from Enterobacter cloacae 908R at 0.8 umol concentration; type: single protein
[4] = target: T1, Beta-lactamase 1 (Bacillus cereus); assay: Inhibitory activity at beta-lactamase I from Bacillus cereus expressed as percent inhibition of beta-lactam hydrolysis at a concentration of 1.0 umol/L; in short: as §1
[5] = target: Beta-lactamase TEM (Escherichia coli, UniProt P62593); assay: The compound was tested for its inhibitory activity towards Class A TEM-1 beta-lactamase from Escherichia coli at 0.3 umol
[6] = target: T1, Beta-lactamase 1 (Bacillus cereus); assay: Inhibitory activity at beta-lactamase I from Bacillus cereus expressed as percent inhibition of beta-lactam hydrolysis at a concentration of 10.0 umol/L; in short: as §1

Sequence of Beta-lactamase class C (Q59401 whole entry): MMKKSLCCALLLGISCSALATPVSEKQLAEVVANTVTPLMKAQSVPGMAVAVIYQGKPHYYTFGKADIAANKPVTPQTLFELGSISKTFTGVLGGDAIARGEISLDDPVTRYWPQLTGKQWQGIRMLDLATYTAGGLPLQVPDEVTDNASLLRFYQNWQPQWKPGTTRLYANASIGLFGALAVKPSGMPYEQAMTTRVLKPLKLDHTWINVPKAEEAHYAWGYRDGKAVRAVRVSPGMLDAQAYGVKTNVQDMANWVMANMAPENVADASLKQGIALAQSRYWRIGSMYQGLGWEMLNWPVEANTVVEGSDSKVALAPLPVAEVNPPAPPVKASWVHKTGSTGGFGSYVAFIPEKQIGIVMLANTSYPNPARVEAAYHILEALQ
Sequence of Beta-lactamase TEM (P62593 whole entry): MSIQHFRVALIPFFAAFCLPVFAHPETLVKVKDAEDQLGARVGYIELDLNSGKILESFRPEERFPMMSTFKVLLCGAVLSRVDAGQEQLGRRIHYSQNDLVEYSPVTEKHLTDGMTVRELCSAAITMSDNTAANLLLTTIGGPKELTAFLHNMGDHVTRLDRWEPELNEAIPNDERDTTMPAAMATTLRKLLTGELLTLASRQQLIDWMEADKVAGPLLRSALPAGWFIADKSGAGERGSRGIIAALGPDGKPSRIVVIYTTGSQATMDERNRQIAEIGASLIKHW

SMILES	inhibition [1] [%]	inhibition [2] [%]	IC50 [3] [µM]	inhibition [4] [%]	IC50 ([5]; read-out: IC50) [µM]	inhibition [6] [%]	IC50 [5] [uM l-1]
C[C@@H](O)[C@H]1C(=O)N2C(C(=O)O)=C3CCCCC3[C@@H]12 (some centres undefined)	3						
C/C=C1/C(=O)N2C(C(=O)O)=C3CCCCC3[C@@H]12 (some centres undefined)		61	3	-1	39	14	
C/C=C1/C(=O)N2C(C(=O)O)=C3CCSCC3[C@H]12 (some centres undefined)	38		4.2		100		
CC1(C)[C@H](C(=O)O)N2C(=O)C[C@H]2S1(=O)=O		77		2		40	
C/C=C1/C(=O)N2C(C(=O)[O-])=C3CCCCC3[C@H]12.[Na+] (some centres undefined)	23		1.8				120
C[C@@H](O)[C@H]1C(=O)N2C(C(=O)O)=C3CCCCC3[C@H]12 (some centres undefined)	5						
O=C(O)[C@H]1/C(=C/CO)O[C@@H]2CC(=O)N21		78		9		33	
C/C=C1/C(=O)N2C(C(=O)O)=C3CCSCC3[C@@H]12 (some centres undefined)		60	5	6	32	19	
